Laboratory results: PubChem BioAssay AID652196 (Vanderbilt Specialized Chemistry Center, 2013)

Each molecule was assayed against Metabotropic glutamate receptor 5 (Rattus norvegicus) (UniProt P31424) (assay: mGlu5 allosteric site binding affinity, dose response, biochemical, rat, HEK293A membranes, [3H]methoxyPEPy, full curve (AID 652196)). Conditions: rmGlu5 HEK293A membranes, [3H]methoxyPEPy displacement; call rule not given here.
In short: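 Evaluation: Ki from radioligand displacement | Material: Rat mGlu5 HEK293A cell membranes | Reagent: Radioligand [3H]methoxyPEPy at 2 nM | Compound: 10 doses, 0.1 nM–10 µM, 1% DMSO | Medium: HEPES-buffered HBSS with probenecid, pH 7.4 | Signal: Filter binding with scintillation counting | Times: Membrane, radioligand and compound incubation 1 h at room temperature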

Sequence of Metabotropic glutamate receptor 5 (Rattus norvegicus) (P31424 whole entry, looked up): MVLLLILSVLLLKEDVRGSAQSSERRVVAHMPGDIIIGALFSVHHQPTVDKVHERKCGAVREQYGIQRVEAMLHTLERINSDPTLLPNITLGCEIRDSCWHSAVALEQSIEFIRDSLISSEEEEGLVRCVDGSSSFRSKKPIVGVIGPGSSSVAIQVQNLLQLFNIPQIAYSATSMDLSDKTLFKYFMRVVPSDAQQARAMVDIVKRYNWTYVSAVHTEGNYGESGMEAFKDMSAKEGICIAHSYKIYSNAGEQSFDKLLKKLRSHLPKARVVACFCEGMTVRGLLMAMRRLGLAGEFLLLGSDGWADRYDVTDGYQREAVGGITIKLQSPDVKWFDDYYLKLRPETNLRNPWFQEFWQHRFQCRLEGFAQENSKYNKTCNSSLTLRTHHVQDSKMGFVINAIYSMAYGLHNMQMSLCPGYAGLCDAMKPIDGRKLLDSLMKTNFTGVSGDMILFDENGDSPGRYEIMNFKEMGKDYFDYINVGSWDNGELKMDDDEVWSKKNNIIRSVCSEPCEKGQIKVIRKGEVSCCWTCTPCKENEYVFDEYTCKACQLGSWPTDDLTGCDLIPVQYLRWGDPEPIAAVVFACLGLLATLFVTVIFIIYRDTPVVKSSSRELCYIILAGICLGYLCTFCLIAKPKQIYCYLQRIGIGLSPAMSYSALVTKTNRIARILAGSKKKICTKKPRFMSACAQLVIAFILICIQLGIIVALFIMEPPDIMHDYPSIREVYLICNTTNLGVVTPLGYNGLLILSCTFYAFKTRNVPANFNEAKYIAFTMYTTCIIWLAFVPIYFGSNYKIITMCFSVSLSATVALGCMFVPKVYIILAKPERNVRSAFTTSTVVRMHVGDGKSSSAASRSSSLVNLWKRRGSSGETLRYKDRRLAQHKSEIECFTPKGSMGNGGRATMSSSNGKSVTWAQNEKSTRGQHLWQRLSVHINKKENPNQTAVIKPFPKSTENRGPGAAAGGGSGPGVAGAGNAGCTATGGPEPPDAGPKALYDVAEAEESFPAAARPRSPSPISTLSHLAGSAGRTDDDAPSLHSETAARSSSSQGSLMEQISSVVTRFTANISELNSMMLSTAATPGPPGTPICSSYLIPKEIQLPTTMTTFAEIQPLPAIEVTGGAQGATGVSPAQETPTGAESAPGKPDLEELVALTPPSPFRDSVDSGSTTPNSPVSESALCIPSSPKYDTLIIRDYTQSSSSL

Ki, active:
O=C(c1ccc(C#Cc2cccc(F)c2)cn1)N1CCC(F)(F)C1 19 nM
O=C(c1ccc(C#Cc2cccc(F)c2)cc1)N1CCC1 29.6 nM
O=C(c1ccc(C#Cc2cccc(F)c2)cn1)N1CC(F)C1 48.7 nM
O=C(c1ccc(C#Cc2cccc(F)c2)cn1)N1CCCCC1 12.1 nM
CC1CCN1C(=O)c1ccc(C#Cc2cccc(F)c2)cn1 (centres undefined) 5.4 nM
O=C(c1ccc(C#Cc2cccc(F)c2)cn1)N1CC2CC2C1 (centres undefined) 18.2 nM
O=C(c1ccc(C#Cc2cccc(F)c2)cn1)N1CCOCC1 67.7 nM
O=C(c1ccc(C#Cc2cccc(F)c2)cn1)N1CCC1 51.6 nM
O=C(c1ccc(C#Cc2cccc(F)c2)cn1)N1CCCCCC1 18.7 nM
